Converted amounts (≈) assume the structure as drawn.
Legend:
[1] = tested on: Staphylococcus aureus; experiment: Inhibition of biofilm formation in methicillin-resistant Staphylococcus aureus MTCC 96 after 24 hr incubation by tissue culture plate method; conditions: MTCC 96, 24 h
[2] = tested on: Staphylococcus aureus; experiment: Antimicrobial activity against Staphylococcus aureus infected in CD1 mouse assessed as animal protection at 10 mg/kg, iv treated 4 hrs after infection measured 24 hrs post infection; assay type: functional
Procedure, shortened: (§1)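 Female CD-1 mice (20–25 g, ten per group) were infected intraperitoneally with 3 × 10^7 cfu/mouse, slightly above LD100. Test compound was given iv at 5, 10 or 25 mg/kg at infection and 4 h post infection. Vancomycin at 5 mg/kg served as comparator. Survival was scored 24 h post infection.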

[3] = Cytotoxicity against human HEK293 cells assessed as reduction in cell viability at 100 uM after 72 hrs by MTT assay; assay type: cell-based; conditions: read-out: INH
Procedure, shortened: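 HEK-293 cells were seeded at 5000 per well and left 24 h, then washed. They were exposed to 100 µM in RPMI + 5% FBS + 1% penicillin/streptomycin, with final DMSO ≤0.5%, for 72 h at 37 °C in 5% CO2. DMSO-treated cultures served as controls. Viability was read by MTT at 570 nm, in triplicate, as percentage inhibition.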

[4] = species: Danio rerio; experiment: Cardiotoxicity in zebra fish assessed as change in heart rate up to 30 uM; assay type: toxicity, organism-based; conditions: zebrafish, in vivo
Procedure, shortened: (§2)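 Zebrafish larvae at 3 dpf were dosed in 24-well plates, 5 embryos per well, in 0.1% DMSO vehicle at 1–30 µM for 4 h at 28 °C. Terfenadine 20 µM was the positive control. Atrial and ventricular beats were watched by light microscopy, timing 30 beats and averaging 5 embryos per well. Results are mean ± SEM, with significance versus control.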

[5] = target: DNA gyrase (Staphylococcus aureus, UniProt P0A0K8+P20831); experiment: Inhibition of Staphylococcus aureus DNA gyrase-mediated supercoiling of relaxed DNA using pBR 322 as substrate by agarose gel electrophoresis analysis; assay type: protein-complex assay
[6] = tested on: Staphylococcus aureus; experiment: Antimicrobial activity against Staphylococcus aureus infected in CD1 mouse assessed as animal protection at 25 mg/kg, iv treated 4 hrs after infection measured 24 hrs post infection
[7] = tested on: Staphylococcus aureus; experiment: Antimicrobial activity against Staphylococcus aureus infected in CD1 mouse assessed as animal protection at 5 mg/kg, iv treated 4 hrs after infection measured 24 hrs post infection; assay type: functional
Procedure, shortened: as §1

[8] = target: DNA gyrase subunit B (Staphylococcus aureus, UniProt P0A0K8); experiment: Inhibition of Staphylococcus aureus DNA gyrase B ATPase activity
[9] = tested on: Staphylococcus aureus; experiment: Antimicrobial activity against methicillin-resistant Staphylococcus aureus MTCC 96 after 16 to 24 hrs by agar dilution method; assay type: functional
Procedure, shortened: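 Agar dilution per CLSI guidelines on Mueller-Hinton agar. Overnight colonies suspended to about 10^6 cfu/mL, and 1 mL added to 19 mL medium. Stocks in 0.9% saline, tested over about 10 doubling dilutions from 100 µM to 0.1 µM. Plates incubated at 35 °C in ambient air for 16-20 h. MIC taken as the lowest concentration preventing visible growth.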

[10] = tested on: Staphylococcus aureus; experiment: Antimicrobial activity against Staphylococcus aureus MTCC 3160 after 16 to 24 hrs by agar dilution method; assay type: functional
Procedure, shortened: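 MIC by agar dilution per CLSI on Mueller-Hinton agar. Overnight colonies were suspended to about 10^6 cfu/mL, and 1 mL was added to 19 mL medium. Compounds were made up in 0.9% saline and tested over about 10 doubling dilutions, 100 µM to 0.1 µM. Plates ran 16-20 h at 35 °C in ambient air. MIC was the lowest concentration preventing visible growth.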

[11] = species: Danio rerio; experiment: Cardiotoxicity in zebra fish assessed as AV ratio up to 30 uM; assay type: organism-based; conditions: zebrafish, in vivo
Procedure, shortened: as §2

Sequence of DNA gyrase (P0A0K8 whole entry): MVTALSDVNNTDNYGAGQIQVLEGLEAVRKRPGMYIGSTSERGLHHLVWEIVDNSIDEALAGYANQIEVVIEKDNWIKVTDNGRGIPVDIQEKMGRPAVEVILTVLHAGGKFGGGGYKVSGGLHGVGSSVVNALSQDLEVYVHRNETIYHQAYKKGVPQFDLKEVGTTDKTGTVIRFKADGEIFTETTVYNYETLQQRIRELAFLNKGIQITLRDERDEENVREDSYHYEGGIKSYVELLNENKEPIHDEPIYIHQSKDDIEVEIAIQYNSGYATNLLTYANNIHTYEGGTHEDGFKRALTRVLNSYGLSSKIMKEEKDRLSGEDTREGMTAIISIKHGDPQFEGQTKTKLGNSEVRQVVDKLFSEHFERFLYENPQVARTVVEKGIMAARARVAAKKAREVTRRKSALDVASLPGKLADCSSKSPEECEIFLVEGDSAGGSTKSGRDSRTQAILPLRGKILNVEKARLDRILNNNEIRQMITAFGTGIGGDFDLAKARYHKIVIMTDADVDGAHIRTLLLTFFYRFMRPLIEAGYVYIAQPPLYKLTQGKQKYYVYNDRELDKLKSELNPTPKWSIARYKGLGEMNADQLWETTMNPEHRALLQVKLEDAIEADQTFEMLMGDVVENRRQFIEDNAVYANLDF
Sequence of DNA gyrase (P20831 whole entry): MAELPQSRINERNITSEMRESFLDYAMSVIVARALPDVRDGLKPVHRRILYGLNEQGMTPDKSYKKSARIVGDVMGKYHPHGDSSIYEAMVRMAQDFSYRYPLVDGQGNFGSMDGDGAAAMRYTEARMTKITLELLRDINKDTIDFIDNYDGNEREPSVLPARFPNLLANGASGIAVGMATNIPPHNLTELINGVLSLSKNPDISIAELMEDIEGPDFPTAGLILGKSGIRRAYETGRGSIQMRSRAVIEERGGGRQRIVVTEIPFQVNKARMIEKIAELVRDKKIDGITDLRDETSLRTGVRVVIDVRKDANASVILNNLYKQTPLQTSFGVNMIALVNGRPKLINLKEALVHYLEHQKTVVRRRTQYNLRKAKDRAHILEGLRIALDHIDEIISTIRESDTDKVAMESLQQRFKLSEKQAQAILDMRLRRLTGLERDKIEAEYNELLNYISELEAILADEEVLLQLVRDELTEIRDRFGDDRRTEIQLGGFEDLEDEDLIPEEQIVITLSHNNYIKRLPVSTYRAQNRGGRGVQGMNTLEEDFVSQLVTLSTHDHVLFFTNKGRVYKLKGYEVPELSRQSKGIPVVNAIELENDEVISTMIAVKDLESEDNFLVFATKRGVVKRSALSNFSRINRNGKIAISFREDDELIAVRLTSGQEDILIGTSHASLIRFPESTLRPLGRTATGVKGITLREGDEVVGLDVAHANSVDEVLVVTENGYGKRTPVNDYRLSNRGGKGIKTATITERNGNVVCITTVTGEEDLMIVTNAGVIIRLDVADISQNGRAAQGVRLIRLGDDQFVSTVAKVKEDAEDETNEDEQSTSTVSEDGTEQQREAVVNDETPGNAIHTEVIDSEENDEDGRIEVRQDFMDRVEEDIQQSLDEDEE
Sequence of DNA gyrase subunit B (P0A0K8 whole entry): as the sequence (P0A0K8 whole entry) above

## O=C(O)CCCC(=O)Nc1ccc(-c2nc3cc(F)ccc3[nH]2)cc1
[1]
  IC50: 9.63 µM
[2]
  Activity: 80%
[3]
  cytotoxicity at 72 h, 100 µM: 7.59%
[4]
  Activity: Non-toxic
[5]
  IC50: 1.13 µM
[6]
  Activity: 100%
[7]
  Activity: 60%
[8]
  IC50: 1.32 µM
[9]
  MIC: 9.15 µM (≈ 3.12 µg/mL)
[10]
  MIC: 4.57 µM (≈ 1.56 µg/mL)
[11]
  Activity: Non-toxic

## O=C(O)CCC(=O)Nc1ccc(-c2nc3ccccc3[nH]2)cc1
[1]
  IC50: 88.3 µM
[3]
  cytotoxicity at 72 h, 100 µM: 2.9%
[5]
  IC50: 6.12 µM
[8]
  IC50: 7.32 µM
[9]
  MIC: 40.4 µM (≈ 12.5 µg/mL)
[10]
  MIC: 20.2 µM (≈ 6.25 µg/mL)

## O=C(O)CCC(=O)Nc1ccc(-c2nc3cc(F)ccc3[nH]2)cc1
[1]
  IC50: 82.7 µM
[3]
  cytotoxicity at 72 h, 100 µM: 28.7%
[5]
  IC50: 12 µM
[8]
  IC50: 17.6 µM
[9]
  MIC: 38.2 µM (≈ 12.5 µg/mL)
[10]
  MIC: 38.2 µM (≈ 12.5 µg/mL)

## COC(=O)CCCC(=O)Nc1ccc(-c2nc3cc([N+](=O)[O-])ccc3[nH]2)cc1
[1]
  IC50: 59.3 µM
[3]
  cytotoxicity at 72 h, 100 µM: 35.9%
[5]
  IC50: 5.3 µM
[8]
  IC50: 9.83 µM
[9]
  MIC: 32.7 µM (≈ 12.5 µg/mL)
[10]
  MIC: 32.7 µM (≈ 12.5 µg/mL)

## O=C(O)CSCC(=O)Nc1ccc(-c2nc3cccnc3[nH]2)cc1
[1]
  IC50: 11.3 µM
[3]
  cytotoxicity at 72 h, 100 µM: 31.9%
[5]
  IC50: 1.7 µM
[8]
  IC50: 2.31 µM
[9]
  MIC: 9.12 µM (≈ 3.12 µg/mL)
[10]
  MIC: 4.55 µM (≈ 1.56 µg/mL)

## O=C(O)COCC(=O)Nc1ccc(-c2nc3cc(Cl)ccc3[nH]2)cc1
[1]
  IC50: 71.2 µM
[3]
  cytotoxicity at 72 h, 100 µM: 29.7%
[5]
  IC50: 12.5 µM
[8]
  IC50: 15.3 µM
[9]
  MIC: 69.5 µM (≈ 25 µg/mL)
[10]
  MIC: 34.7 µM (≈ 12.5 µg/mL)

## COc1ccc2[nH]c(-c3ccc(NC(=O)CCC(=O)O)cc3)nc2c1
[1]
  IC50: > 100 µM
[3]
  cytotoxicity at 72 h, 100 µM: 26.7%
[5]
  IC50: 11.3 µM
[8]
  IC50: 13.4 µM
[9]
  MIC: 73.7 µM (≈ 25 µg/mL)
[10]
  MIC: 73.7 µM (≈ 25 µg/mL)

## O=C(O)CCC(=O)Nc1ccc(-c2nc3cccnc3[nH]2)cc1
[1]
  IC50: 29.4 µM
[3]
  cytotoxicity at 72 h, 100 µM: 31.1%
[5]
  IC50: 3.13 µM
[8]
  IC50: 9.23 µM
[9]
  MIC: 10.1 µM (≈ 3.12 µg/mL)
[10]
  MIC: 20.1 µM (≈ 6.25 µg/mL)

## O=C(O)CC(=O)Nc1ccc(-c2nc3cc(Cl)ccc3[nH]2)cc1
[1]
  IC50: > 100 µM
[3]
  cytotoxicity at 72 h, 100 µM: 25.6%
[5]
  IC50: 18.2 µM
[8]
  IC50: 26.3 µM
[9]
  MIC: 75.8 µM (≈ 25 µg/mL)
[10]
  MIC: 75.8 µM (≈ 25 µg/mL)
